Measured values: ChEMBL document CHEMBL1671620, “Mutations in the fks1 gene in Candida albicans, C. tropicalis, and C. krusei correlate with elevated caspofungin MICs uncovered in AM3 medium using the method of the European Committee on Antibiotic Susceptibility Testing” (2008)
Converted amounts (≈) assume the structure as drawn.

Tests used:
Pichia kudriavzevii = assay: Antifungal activity against Candida krusei isolate 1 harboring 1,3-beta-glucan synthase HS1 point mutant grown on AM3 media after 24 hrs by EUCAST microdilution method; details: isolate 1, 24 h
Candida tropicalis [1] = assay: Antifungal activity against Candida tropicalis ATCC 750 expressing wild type 1,3-beta-glucan synthase grown on AM3 media after 48 hrs by EUCAST microdilution method; assay type: functional; details: ATCC 750, 24 h, in the assay text read “24 hrs” for “48 hrs”
How it was run: (§1)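 EUCAST (AFST-EUCAST) broth microdilution with caspofungin at 0.015 to 8 μg/ml final, in AM3 with glucose added to 2% final. Final inoculum was 10⁵ yeast cells/ml, with microplates prepared in batches and stored at −20°C. Plates were incubated at 35°C in humid ambient air and read spectrophotometrically after shaking at 24 h and 48 h. MIC was ≥50% growth reduction versus drug-free well; 90% end point also read at both times.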

Candida albicans [2] = assay: Antifungal activity against Candida albicans isolate 6 expressing wild type 1,3-beta-glucan synthase grown on AM3 media after 48 hrs by EUCAST microdilution method; assay type: functional; details: isolate 6, 24 h, in the assay text read “after 24 hrs” for “after 48 hrs”
How it was run: as §1

Candida albicans [3] = assay: Antifungal activity against Candida albicans isolate 3 expressing wild type 1,3-beta-glucan synthase grown on AM3 media after 48 hrs by EUCAST microdilution method; assay type: functional; details: isolate 3, 24 h, in the assay text read “after 24 hrs” for “after 48 hrs”
How it was run: as §1

Candida albicans [4] = assay: Antifungal activity against Candida albicans isolate 6 expressing wild type 1,3-beta-glucan synthase grown on RPMI media after 24 hrs by EUCAST microdilution method; details: isolate 6, 24 h
Candida albicans [5] = assay: Antifungal activity against Candida albicans isolate 3 expressing wild type 1,3-beta-glucan synthase grown on RPMI media after 24 hrs by EUCAST microdilution method; details: isolate 3, 24 h
Candida albicans [6] = assay: Antifungal activity against Candida albicans isolate 18 expressing wild type 1,3-beta-glucan synthase grown on AM3 media after 24 hrs by EUCAST microdilution method; details: isolate 18, 24 h
Candida albicans [7] = assay: Antifungal activity against Candida albicans isolate 11 expressing wild type 1,3-beta-glucan synthase grown on RPMI media after 24 hrs by EUCAST microdilution method; details: isolate 11, 24 h
Candida albicans [8] = assay: Antifungal activity against Candida albicans isolate 20 harboring 1,3-beta-glucan synthase HS1 point mutant grown on RPMI media after 24 hrs by EUCAST microdilution method; details: isolate 20, 24 h
Candida albicans [9] = assay: Antifungal activity against Candida albicans isolate 5 expressing wild type 1,3-beta-glucan synthase grown on AM3 media after 48 hrs by EUCAST microdilution method; assay type: functional; details: isolate 5, 24 h, in the assay text read “after 24 hrs” for “after 48 hrs”
How it was run: as §1

Candida albicans [10] = assay: Antifungal activity against Candida albicans isolate 4 expressing wild type 1,3-beta-glucan synthase grown on RPMI media after 24 hrs by EUCAST microdilution method; details: isolate 4, 24 h
Candida albicans [11] = assay: Antifungal activity against Candida albicans isolate 12 expressing wild type 1,3-beta-glucan synthase grown on RPMI media after 24 hrs by EUCAST microdilution method; details: isolate 12, 24 h
Candida albicans [12] = assay: Antifungal activity against Candida albicans isolate 12 expressing wild type 1,3-beta-glucan synthase grown on AM3 media after 48 hrs by EUCAST microdilution method; assay type: functional; details: isolate 12, 24 h, in the assay text read “after 24 hrs” for “after 48 hrs”
How it was run: as §1

Candida albicans [13] = assay: Antifungal activity against Candida albicans isolate 16 expressing wild type 1,3-beta-glucan synthase grown on AM3 media after 48 hrs by EUCAST microdilution method; assay type: functional; details: isolate 16, 24 h, in the assay text read “after 24 hrs” for “after 48 hrs”
How it was run: as §1

Candida albicans [14] = assay: Antifungal activity against Candida albicans isolate 20 harboring 1,3-beta-glucan synthase HS1 point mutant grown on AM3 media after 24 hrs by EUCAST microdilution method; details: isolate 20, 24 h
Candida albicans [15] = assay: Antifungal activity against Candida albicans isolate 9 expressing wild type 1,3-beta-glucan synthase grown on RPMI media after 24 hrs by EUCAST microdilution method; details: isolate 9, 24 h
Candida albicans [16] = assay: Antifungal activity against Candida albicans isolate 5 expressing wild type 1,3-beta-glucan synthase grown on RPMI media after 24 hrs by EUCAST microdilution method; details: isolate 5, 24 h
Candida albicans [17] = assay: Antifungal activity against Candida albicans isolate 18 expressing wild type 1,3-beta-glucan synthase grown on RPMI media after 24 hrs by EUCAST microdilution method; details: isolate 18, 24 h
Candida albicans [18] = assay: Antifungal activity against Candida albicans isolate 4 expressing wild type 1,3-beta-glucan synthase grown on AM3 media after 48 hrs by EUCAST microdilution method; assay type: functional; details: isolate 4, 24 h, in the assay text read “after 24 hrs” for “after 48 hrs”
How it was run: as §1

Candida albicans [19] = assay: Antifungal activity against Candida albicans isolate 25 expressing wild type 1,3-beta-glucan synthase grown on RPMI media after 24 hrs by EUCAST microdilution method; details: isolate 25, 24 h
Candida albicans [20] = assay: Antifungal activity against Candida albicans isolate 13 expressing wild type 1,3-beta-glucan synthase grown on RPMI media after 24 hrs by EUCAST microdilution method; details: isolate 13, 24 h
Candida albicans [21] = assay: Antifungal activity against Candida albicans isolate 25 expressing wild type 1,3-beta-glucan synthase grown on AM3 media after 48 hrs by EUCAST microdilution method; assay type: functional; details: isolate 25, 24 h, in the assay text read “after 24 hrs” for “after 48 hrs”
How it was run: as §1

Candida albicans [22] = assay: Antifungal activity against Candida albicans isolate 22 harboring 1,3-beta-glucan synthase HS1 point mutant grown on AM3 media after 24 hrs by EUCAST microdilution method; details: isolate 22, 24 h
Candida albicans [23] = assay: Antifungal activity against Candida albicans isolate 24 harboring 1,3-beta-glucan synthase HS1 point mutant grown on AM3 media after 24 hrs by EUCAST microdilution method; details: isolate 24, 24 h
Candida albicans [24] = assay: Antifungal activity against Candida albicans isolate 15 expressing wild type 1,3-beta-glucan synthase grown on AM3 media after 48 hrs by EUCAST microdilution method; assay type: functional; details: isolate 15, 24 h, in the assay text read “24 hrs” for “48 hrs”
How it was run: as §1

Candida albicans [25] = assay: Antifungal activity against Candida albicans isolate 13 expressing wild type 1,3-beta-glucan synthase grown on AM3 media after 48 hrs by EUCAST microdilution method; assay type: functional; details: isolate 13, 24 h, in the assay text read “after 24 hrs” for “after 48 hrs”
How it was run: as §1

Candida tropicalis [26] = assay: Antifungal activity against Candida tropicalis isolate 1 expressing wild type 1,3-beta-glucan synthase grown on RPMI media after 24 hrs by EUCAST microdilution method; details: isolate 1, 24 h

CC[C@H](C)C[C@H](C)CCCCCCCCC(=O)N[C@H]1C[C@@H](O)[C@@H](NCCN)NC(=O)[C@@H]2[C@@H](O)CCN2C(=O)[C@H]([C@H](O)CCN)NC(=O)[C@H]([C@H](O)[C@@H](O)c2ccc(O)cc2)NC(=O)[C@@H]2C[C@@H](O)CN2C(=O)[C@H]([C@@H](C)O)NC1=O [CASPOFUNGIN]
MIC (Pichia kudriavzevii): 4 µg/mL (≈ 3.66 µM) | MIC (Candida tropicalis [1]): 0.06 µg/mL (≈ 0.0549 µM) | MIC (Candida albicans [2]): 0.03 µg/mL (≈ 0.0274 µM) | MIC (Candida albicans [3]): 0.06 µg/mL (≈ 0.0549 µM) | MIC (Candida albicans [4]): 0.5 µg/mL (≈ 0.457 µM) | MIC (Candida albicans [5]): 0.25 µg/mL (≈ 0.229 µM) | MIC (Candida albicans [6]): 0.015 µg/mL (≈ 0.0137 µM) | MIC (Candida albicans [7]): 0.5 µg/mL (≈ 0.457 µM) | MIC (Candida albicans [8]): 2 µg/mL (≈ 1.83 µM) | MIC (Candida albicans [9]): 0.03 µg/mL (≈ 0.0274 µM) | MIC (Candida albicans [10]): 0.5 µg/mL (≈ 0.457 µM) | MIC (Candida albicans [11]): 0.5 µg/mL (≈ 0.457 µM) | MIC (Candida albicans [12]): 0.03 µg/mL (≈ 0.0274 µM) | MIC (Candida albicans [13]): 0.03 µg/mL (≈ 0.0274 µM) | MIC (Candida albicans [14]): 2 µg/mL (≈ 1.83 µM) | MIC (Candida albicans [15]): 0.5 µg/mL (≈ 0.457 µM) | MIC (Candida albicans [16]): 0.5 µg/mL (≈ 0.457 µM) | MIC (Candida albicans [17]): 1 µg/mL (≈ 0.915 µM) | MIC (Candida albicans [18]): 0.03 µg/mL (≈ 0.0274 µM) | MIC (Candida albicans [19]): 0.25 µg/mL (≈ 0.229 µM) | MIC (Candida albicans [20]): 0.5 µg/mL (≈ 0.457 µM) | MIC (Candida albicans [21]): 0.03 µg/mL (≈ 0.0274 µM) | MIC (Candida albicans [22]): 1 µg/mL (≈ 0.915 µM) | MIC (Candida albicans [23]): 16 µg/mL (≈ 14.6 µM) | MIC (Candida albicans [24]): 0.03 µg/mL (≈ 0.0274 µM) | MIC (Candida albicans [25]): 0.03 µg/mL (≈ 0.0274 µM) | MIC (Candida tropicalis [26]): 2 µg/mL (≈ 1.83 µM)
